Data as given in ChEMBL document CHEMBL1141135, “A positron emission tomography radioligand for the in vivo labeling of metabotropic glutamate 1 receptor: (3-ethyl-2-[11C]methyl-6-quinolinyl)(cis- 4-methoxycyclohexyl)methanone” (J Med Chem, 2005).

What was measured:
[1] = Uptake in rat hippocampus 10 minutes after administration of the radiolabeled [11C]-compound; format: ADME, tissue-based; conditions: in vivo
Outline: (§1)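 Male Sprague-Dawley rats received the [11C] radioligand iv and were sacrificed at 10, 30 or 60 min. Brain regions were dissected and radioactivity counted. Uptake is expressed as %ID/g, mean ± SD, n = 3 animals per group.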

[2] = Uptake in rat medulla 60 minutes after administration of the radiolabeled [11C]-compound; format: ADME, tissue-based, Medulla of organ; conditions: in vivo, 1 h; outline: as §1
[3] = Uptake in rat cerebellum 10 minutes after administration of the radiolabeled [11C]-compound; format: ADME, tissue-based; conditions: in vivo; outline: as §1
[4] = Uptake in rat striatum 10 minutes after administration of the radiolabeled [11C]-compound; format: ADME, tissue-based; conditions: in vivo; outline: as §1
[5] = Uptake in rat blood 30 minutes after administration of the radiolabeled [11C]-compound; format: ADME, tissue-based; conditions: 0.5 h
[6] = Uptake in rat cerebellum 30 minutes after administration of the radiolabeled [11C]-compound; format: ADME, tissue-based; conditions: in vivo, 0.5 h; outline: as §1
[7] = Uptake in rat blood 60 minutes after administration of the radiolabeled [11C]-compound; format: ADME, tissue-based; conditions: 1 h
[8] = Uptake in rat medulla 10 minutes after administration of the radiolabeled [11C]-compound; format: ADME, tissue-based, Medulla of organ; conditions: in vivo; outline: as §1
[9] = Uptake in rat striatum 60 minutes after administration of the radiolabeled [11C]-compound; format: ADME, tissue-based; conditions: in vivo, 1 h; outline: as §1
[10] = Uptake in rat medulla 30 minutes after administration of the radiolabeled [11C]-compound; format: ADME, tissue-based, Medulla of organ; conditions: in vivo, 0.5 h; outline: as §1
[11] = Uptake in rat frontal cortex 10 minutes after administration of the radiolabeled [11C]-compound; format: ADME, tissue-based; conditions: in vivo; outline: as §1
[12] = Uptake in rat frontal cortex 60 minutes after administration of the radiolabeled [11C]-compound; format: ADME, tissue-based; conditions: in vivo, 1 h; outline: as §1
[13] = Uptake in rat hippocampus 60 minutes after administration of the radiolabeled [11C]-compound; format: ADME, tissue-based; conditions: in vivo, 1 h; outline: as §1
[14] = Uptake in rat cerebellum 60 minutes after administration of the radiolabeled [11C]-compound; format: ADME, tissue-based; conditions: in vivo, 1 h; outline: as §1
[15] = molecular target: Metabotropic glutamate receptor 5 (Rattus norvegicus, UniProt P31424); experiment: In vitro affinity for cloned rat metabotropic glutamate 5 receptors stably expressed on CHO cells determined in radioligand binding assay; format: cell-based
Metabotropic glutamate receptor 5, sequence (P31424 whole entry): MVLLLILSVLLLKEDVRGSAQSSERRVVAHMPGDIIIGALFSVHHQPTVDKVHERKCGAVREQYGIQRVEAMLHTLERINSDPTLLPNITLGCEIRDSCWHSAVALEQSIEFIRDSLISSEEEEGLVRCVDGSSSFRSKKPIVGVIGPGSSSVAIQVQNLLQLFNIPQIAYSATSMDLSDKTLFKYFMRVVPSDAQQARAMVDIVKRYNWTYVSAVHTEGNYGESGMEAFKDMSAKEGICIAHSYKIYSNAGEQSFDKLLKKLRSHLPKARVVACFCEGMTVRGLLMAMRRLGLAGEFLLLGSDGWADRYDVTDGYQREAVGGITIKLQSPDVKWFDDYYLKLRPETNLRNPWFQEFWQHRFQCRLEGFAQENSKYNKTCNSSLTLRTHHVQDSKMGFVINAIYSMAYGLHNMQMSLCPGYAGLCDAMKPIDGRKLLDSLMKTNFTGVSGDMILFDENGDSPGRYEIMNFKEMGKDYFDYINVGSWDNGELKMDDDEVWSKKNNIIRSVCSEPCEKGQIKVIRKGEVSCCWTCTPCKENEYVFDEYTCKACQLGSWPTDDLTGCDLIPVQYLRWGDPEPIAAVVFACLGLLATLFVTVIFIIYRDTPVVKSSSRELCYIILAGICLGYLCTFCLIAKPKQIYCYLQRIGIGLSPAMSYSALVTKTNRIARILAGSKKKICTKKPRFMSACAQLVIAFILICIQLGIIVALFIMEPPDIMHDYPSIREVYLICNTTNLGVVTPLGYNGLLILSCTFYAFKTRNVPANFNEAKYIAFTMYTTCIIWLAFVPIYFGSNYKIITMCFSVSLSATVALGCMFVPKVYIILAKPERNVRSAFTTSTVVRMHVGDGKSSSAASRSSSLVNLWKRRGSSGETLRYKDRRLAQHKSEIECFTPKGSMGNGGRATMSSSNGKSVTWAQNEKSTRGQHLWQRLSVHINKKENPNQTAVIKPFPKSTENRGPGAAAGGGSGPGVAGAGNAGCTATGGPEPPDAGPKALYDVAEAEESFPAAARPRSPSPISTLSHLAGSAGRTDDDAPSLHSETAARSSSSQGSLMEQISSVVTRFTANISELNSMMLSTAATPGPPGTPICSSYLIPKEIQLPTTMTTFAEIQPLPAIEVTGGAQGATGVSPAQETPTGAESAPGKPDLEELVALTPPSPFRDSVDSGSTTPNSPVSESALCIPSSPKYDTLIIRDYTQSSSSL

[16] = Uptake in rat frontal cortex 30 minutes after administration of the radiolabeled [11C]-compound; format: ADME, tissue-based; conditions: in vivo, 0.5 h; outline: as §1
[17] = molecular target: Metabotropic glutamate receptor 1 (Rattus norvegicus, UniProt P23385); experiment: In vitro affinity for cloned rat metabotropic glutamate 1 receptors stably expressed on CHO cells determined using [3H]-R214127 as radioligand; format: cell-based
Metabotropic glutamate receptor 1, sequence (P23385 whole entry): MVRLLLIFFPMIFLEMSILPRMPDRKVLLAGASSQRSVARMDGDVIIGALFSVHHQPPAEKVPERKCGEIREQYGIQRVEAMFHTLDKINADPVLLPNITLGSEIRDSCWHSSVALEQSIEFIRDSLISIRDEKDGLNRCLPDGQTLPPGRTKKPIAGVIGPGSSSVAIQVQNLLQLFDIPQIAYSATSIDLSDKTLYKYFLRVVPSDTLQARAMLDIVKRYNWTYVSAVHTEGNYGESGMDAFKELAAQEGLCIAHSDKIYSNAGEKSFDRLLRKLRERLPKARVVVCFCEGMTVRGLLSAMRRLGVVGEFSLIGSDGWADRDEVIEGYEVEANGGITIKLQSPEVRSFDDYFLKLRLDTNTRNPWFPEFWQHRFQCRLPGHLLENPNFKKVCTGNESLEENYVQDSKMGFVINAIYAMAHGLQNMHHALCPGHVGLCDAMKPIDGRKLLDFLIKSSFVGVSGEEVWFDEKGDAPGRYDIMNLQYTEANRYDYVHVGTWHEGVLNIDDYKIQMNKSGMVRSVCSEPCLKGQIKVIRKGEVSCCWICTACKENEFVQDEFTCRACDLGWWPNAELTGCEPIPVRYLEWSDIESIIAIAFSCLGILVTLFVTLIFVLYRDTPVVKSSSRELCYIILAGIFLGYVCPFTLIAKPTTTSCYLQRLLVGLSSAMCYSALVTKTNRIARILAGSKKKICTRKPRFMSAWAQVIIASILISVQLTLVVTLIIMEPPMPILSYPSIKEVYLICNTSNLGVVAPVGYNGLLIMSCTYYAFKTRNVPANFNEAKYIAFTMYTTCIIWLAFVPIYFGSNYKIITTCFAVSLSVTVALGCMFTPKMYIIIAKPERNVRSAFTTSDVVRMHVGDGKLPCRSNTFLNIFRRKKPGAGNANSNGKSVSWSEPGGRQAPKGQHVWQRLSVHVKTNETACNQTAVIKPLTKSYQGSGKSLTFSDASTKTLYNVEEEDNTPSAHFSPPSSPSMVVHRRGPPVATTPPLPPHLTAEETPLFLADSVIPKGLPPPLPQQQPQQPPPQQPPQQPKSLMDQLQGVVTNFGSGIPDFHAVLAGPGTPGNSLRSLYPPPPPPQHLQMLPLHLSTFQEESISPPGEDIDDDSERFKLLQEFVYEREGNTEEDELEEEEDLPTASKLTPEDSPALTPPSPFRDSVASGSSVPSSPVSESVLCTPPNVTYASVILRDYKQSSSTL

[18] = Uptake in rat striatum 30 minutes after administration of the radiolabeled [11C]-compound; format: ADME, tissue-based; conditions: in vivo, 0.5 h; outline: as §1
[19] = Uptake in rat blood 10 minutes after administration of the radiolabeled [11C]-compound; format: ADME, tissue-based
[20] = Uptake in rat hippocampus 30 minutes after administration of the radiolabeled [11C]-compound; format: ADME, tissue-based; conditions: in vivo, 0.5 h; outline: as §1

## CCc1cc2cc(C(=O)[C@H]3CC[C@@H](OC)CC3)ccc2nc1C
[1]
  ID/g: 0.58%
[2]
  ID/g: 0.07%
[3]
  ID/g: 1.24%
[4]
  ID/g: 0.73%
[5]
  ID/g: 0.26%
[6]
  ID/g: 0.61%
[7]
  ID/g: 0.2%
[8]
  ID/g: 0.47%
[9]
  ID/g: 0.1%
[10]
  ID/g: 0.13%
[11]
  ID/g: 0.52%
[12]
  ID/g: 0.07%
[13]
  ID/g: 0.1%
[14]
  ID/g: 0.27%
[15]
  Ki: 2.37 µM
[16]
  ID/g: 0.13%
[17]
  Ki: 0.00087 µM
[18]
  ID/g: 0.17%
[19]
  ID/g: 0.42%
[20]
  ID/g: 0.17%
